Laboratory results taken from ChEMBL document CHEMBL1153377, “8-Bromo-9-alkyl adenine derivatives as tools for developing new adenosine A2A and A2B receptors ligands” (Bioorg Med Chem, 2009).

Assays:
[1] = molecular target: Adenosine receptor A2a (Homo sapiens, UniProt P29274); test: Displacement of [3H]NECA from human adenosine A2A receptor expressed in CHO cells; type: cell-based
Procedure, shortened: (§1)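 CHO cells stably expressing human receptor; membranes from a two-step spin (1000 g, then 100,000 g), resuspended in binding buffer, stored -80 °C. Competition with [3H]NECA at 30 nM (A2A) or 10 nM (A3); nonspecific binding defined with […]. Ki derived from competition experiments.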

[2] = molecular target: T1, Adenosine receptor A1 (Homo sapiens, UniProt P30542); test: Displacement of [3H]CCPA from human adenosine A1 receptor expressed in CHO cells; type: cell-based
T1 sequence (P30542 whole entry): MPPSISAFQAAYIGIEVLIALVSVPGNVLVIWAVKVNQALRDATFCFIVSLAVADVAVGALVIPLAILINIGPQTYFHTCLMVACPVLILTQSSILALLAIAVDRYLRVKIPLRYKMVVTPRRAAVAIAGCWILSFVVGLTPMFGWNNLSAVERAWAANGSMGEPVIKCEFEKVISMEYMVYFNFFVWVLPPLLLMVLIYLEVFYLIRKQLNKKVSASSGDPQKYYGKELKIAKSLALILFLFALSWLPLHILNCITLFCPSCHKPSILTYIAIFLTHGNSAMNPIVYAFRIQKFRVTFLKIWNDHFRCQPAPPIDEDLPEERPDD
Procedure, shortened: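 Membranes from CHO cells stably expressing human A1 receptor (1000 g spin to clear nuclei, then 100,000 g pellet, stored -80 °C in binding buffer). Competition binding with 1 nM [3H]CCPA; nonspecific binding defined with 1 mM theophylline. Ki calculated from competition curves.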

[3] = molecular target: T2, Adenosine receptor A3 (Homo sapiens, UniProt P0DMS8); test: Displacement of [3H]NECA from human adenosine A3 receptor expressed in CHO cells; type: cell-based; procedure, shortened: as §1
T2 sequence (P0DMS8 whole entry): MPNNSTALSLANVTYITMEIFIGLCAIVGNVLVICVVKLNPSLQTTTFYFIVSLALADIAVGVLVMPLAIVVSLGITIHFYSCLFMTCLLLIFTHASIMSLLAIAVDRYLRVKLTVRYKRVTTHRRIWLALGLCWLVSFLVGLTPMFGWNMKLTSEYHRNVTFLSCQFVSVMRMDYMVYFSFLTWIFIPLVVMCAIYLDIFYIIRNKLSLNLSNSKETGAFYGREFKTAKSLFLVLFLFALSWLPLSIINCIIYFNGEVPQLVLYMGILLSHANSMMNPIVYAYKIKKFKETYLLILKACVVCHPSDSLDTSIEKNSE

[4] = molecular target: T3, Adenosine receptor A2b (Homo sapiens, UniProt P29275); test: Antagonist activity at human adenosine A2B receptor expressed in CHO cells assessed as inhibition of NECA-stimulated adenylyl cyclase activity; type: functional, cell-based
T3 sequence (P29275 whole entry): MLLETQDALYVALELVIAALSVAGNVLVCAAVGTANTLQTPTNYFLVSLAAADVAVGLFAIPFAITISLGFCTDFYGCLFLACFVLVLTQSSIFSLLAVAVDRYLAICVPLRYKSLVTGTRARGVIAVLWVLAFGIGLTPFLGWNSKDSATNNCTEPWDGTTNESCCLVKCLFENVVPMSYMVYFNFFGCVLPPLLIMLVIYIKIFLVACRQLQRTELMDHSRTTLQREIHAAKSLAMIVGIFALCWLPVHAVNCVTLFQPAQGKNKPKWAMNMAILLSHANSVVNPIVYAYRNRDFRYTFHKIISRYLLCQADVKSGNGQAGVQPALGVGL
Procedure, shortened: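 Membranes from CHO cells stably transfected with human A2B receptor, prepared by a single high-speed centrifugation of the homogenate, resuspended in 50 mM Tris/HCl pH 7.4 and used at once. Inhibition of NECA-stimulated adenylyl cyclase activity measured; IC50 converted to Ki by Cheng-Prusoff equation.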

Adenosine receptor A2a, sequence (P29274 whole entry): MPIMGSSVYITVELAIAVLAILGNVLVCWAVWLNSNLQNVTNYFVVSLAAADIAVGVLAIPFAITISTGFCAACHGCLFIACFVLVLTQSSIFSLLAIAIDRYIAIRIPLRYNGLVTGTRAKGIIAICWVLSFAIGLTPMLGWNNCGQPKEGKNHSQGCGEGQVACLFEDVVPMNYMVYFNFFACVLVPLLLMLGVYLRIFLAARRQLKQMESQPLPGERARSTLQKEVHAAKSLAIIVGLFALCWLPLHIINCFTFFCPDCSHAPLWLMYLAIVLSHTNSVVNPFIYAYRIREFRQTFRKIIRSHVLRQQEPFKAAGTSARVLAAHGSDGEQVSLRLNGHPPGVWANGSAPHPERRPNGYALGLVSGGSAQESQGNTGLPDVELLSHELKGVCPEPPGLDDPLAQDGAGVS

Structure (SMILES)	Ki [1] [µM]	Ki [2] [µM]	Ki [3] [µM]	Ki [4] [µM]
Nc1ncnc2c1ncn2C1CC1	2.3	> 100	> 100	> 30
CCCCn1c(Br)nc2c(N)ncnc21	0.73	3.2	> 100	5.6
CCCCn1cnc2c(N)ncnc21	7.8	> 100	> 100	> 30
Nc1ncnc2c1ncn2CCCO	3.9	> 100	> 100	> 30
Nc1ncnc2c1nc(Br)n2CCCO	0.085	1	3.2	5.1
CC(O)Cn1cnc2c(N)ncnc21 (stereo not given)	3.1	29	> 100	> 30
Nc1ncnc2c1nc(Br)n2CCc1ccccc1	4.9	12	> 30	> 30
CCC(C)n1cnc2c(N)ncnc21 (stereo not given)	16	34	> 100	19
C=CCCn1cnc2c(N)ncnc21	8.5	> 100	> 100	> 30
CCCn1cnc2c(N)ncnc21	9.6	9.4	≥ 100	1.7
Nc1ncnc2c1ncn2CCc1ccccc1	9.6	> 100	> 100	> 30
CCn1c(Br)nc2c(N)ncnc21	0.052	0.28	28	0.84
Nc1ncnc2c1nc(Br)n2CCO	0.62	1.5	> 100	2.8
CC(O)Cn1cnc2ncnc(N)c21 (stereo not given)	> 100	> 100	> 100	> 30
Nc1ncnc2ncn(CC(O)CO)c12 (stereo not given)	> 100	> 100	> 100	> 30
Nc1ncnc2ncn(CCCO)c12	> 100	> 100	> 100	> 30
Nc1ncnc2c1ncn2Cc1ccccc1 [9-BENZYL-9H-ADENINE]	8.5	> 100	> 100	> 30
CC(C)n1cnc2ncnc(N)c21	12	20	> 100	> 30
Nc1ncnc2c1nc(Br)n2C1CCCCC1	15	4.6	11	> 30
Nc1ncnc2ncn(CCO)c12	> 100	> 100	> 100	> 30
CC(C)n1cnc2c(N)ncnc21	4.1	4.3	> 100	16
CCCn1cnc2ncnc(N)c21	18	> 100	> 100	> 30
CC(O)Cn1c(Br)nc2c(N)ncnc21 (stereo not given)	1.1	2.9	≥ 100	0.64
Nc1ncnc2c1ncn2C1CCCCCC1	11	> 100	> 100	> 30
Nc1ncnc2c1nc(Br)n2C1CCCC1	1.9	1	4.2	0.86

Structure (SMILES)	Ki [1] [µM]	Ki [2] [µM]	Ki [3] [µM]	Ki [4] [µM]
CCCn1c(Br)nc2c(N)ncnc21	0.3	1.1	≥ 100	0.2
Nc1ncnc2c1ncn2C1CCCCC1	> 100	> 100	> 100	> 30
CC(C)Cn1c(Br)nc2c(N)ncnc21	6	4.9	15	4.2
Nc1ncnc2c1ncn2C1CCCC1	1.8	10	13	> 30
CCn1cnc2c(N)ncnc21	2.2	7.4	> 100	> 30
C=CCCn1c(Br)nc2c(N)ncnc21	1.6	4.9	> 100	> 30
Nc1ncnc2c1ncn2C[C@H](O)CO [(S)-DHPA]	8.5	> 100	> 100	> 30
Nc1ncnc2c1ncn2CCO	11	29	> 100	> 30
Nc1ncnc2c1ncn2C1CCC1	4.8	8.7	33	17
Cn1cnc2ncnc(N)c21	> 100	> 100	> 100	> 30
CCn1cnc2ncnc(N)c21	30	> 100	> 100	> 30
CCC(C)n1cnc2ncnc(N)c21 (stereo not given)	> 100	> 100	> 100	> 30
Nc1ncnc2c1nc(Br)n2CC(O)CO (stereo not given)	4	16	≥ 100	7.1
CC(C)Cn1cnc2ncnc(N)c21	> 100	> 100	> 100	> 30
Nc1ncnc2c1nc(Br)n2C1CCCCCC1	> 100	> 100	> 100	> 30
Nc1ncnc2c1nc(Br)n2Cc1ccccc1	6.1	6.7	≥ 100	> 30
C=CCn1c(Br)nc2c(N)ncnc21	0.73	8.4	20	4.6
CC(C)n1c(Br)nc2c(N)ncnc21	0.074	0.83	15	1.1
Cn1cnc2c(N)ncnc21		12	> 100	> 30
Nc1ncnc2nc(Br)[nH]c12	3.2	33	> 10	> 30
Nc1ncnc2c1nc(Br)n2C1CCC1	0.66	2.2	6.2	4.1
CCC(C)n1c(Br)nc2c(N)ncnc21 (stereo not given)	0.39	3.1	15	1.2
CC(C)Cn1cnc2c(N)ncnc21	> 100	> 100	> 100	> 30
Cn1c(Br)nc2c(N)ncnc21	0.12	0.57	> 100	0.72
